bCat nuc transl – modulators of beta-catenin nuclear translocation, primary screen, imaging, HeLa cells, immunofluorescence, high-content. nuclear translocation activity, % at 5 µM. 190,000 compounds, 0.3% hits. AID 1665, 2009;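 active = nuclear translocation activity above 50% at 5 µM, with a well cell count of 50 or more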;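 also: per-cell ratio of nuclear to cytoplasmic median beta-catenin stain intensity; plate controls were DMSO negative control for no effect and GSK-3 inhibitor IX positive control for full effect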
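Test system: human HeLa cells, native beta-catenin. Compound dosing: 5 µM primary single dose, 0.1% DMSO, 0.02–20 µM confirmation series. Incubation: compound exposure 24 h at 37°C. Detection: beta-catenin immunostaining with DAPI counterstain, 20x imaging, 6 fields/well. Read-out basis: Nuclear/cytoplasmic beta-catenin signal ratio, % activation.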
Ba/F3 V617F tox – reduced viability of JAK2V617F-dependent Ba/F3 cells, primary screen, JAK2V617F inhibitor project, cell-based, Ba/F3 EpoR-JAK2V617F, luminescence | ATP luminescence | inhibition, % at 5.6 µM | 220,000 compounds, 1.1% hits | AID 1446, 2008;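 active = inhibition above the campaign mean plus 3 SD over all tested compounds, cut at about 24% in these data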;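 also: cytokine-independent growth of Ba/F3 cells driven by EpoR plus mutant JAK2; 0% = DMSO-treated cells and 100% = JAK inhibitor I control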
L major viab – Leishmania major promastigote growth inhibition, primary screen; Leishmania major promastigotes, resazurin fluorescence viability; AID 1063, 2008; inhibition, % at 10 µM; 200,000 compounds, 9% hits; in the data active = inhibition above about 50%;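 also: promastigotes grown with compound for 44 hours at 28 °C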
MT stabilize HCS – microtubule stabilizers in HeLa cells, primary screen, imaging, high-content imaging; HeLa tubulin immunostaining HCS, 24 h; share of cells brighter than vehicle mean+2SD; % tubulin-high responders, % at 10 µM; 200,000 compounds, 0.83% hits; AID 2205, 2009;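 active = plate Z-score above 3 for both tubulin-high and condensed-nucleus cell shares, with cell loss under 80%, at 10 µM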;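 also: anti alpha tubulin signal scored within the nucleus-defined area of each cell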
BaF3 parental – parental Ba/F3 cell viability inhibition, counter-screen for JAK2V617F inhibitor project, murine pro-B, CellTiter-Glo luminescence; CellTiter-Glo ATP luminescence; inhibition, % at 5.6 µM; 220,000 compounds, 1.1% hits;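 active = inhibition above a per-campaign cutoff, the mean inhibition of all tested compounds plus 3 SD, cut at about 27% in these data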;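 also: 0% = DMSO wells and 100% = JAK Inhibitor I control wells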
APP transl inh – inhibitors of APP translation via 5'UTR reporter, primary screen, APP 5'UTR luciferase, SH-SY5Y cells. SH-SY5Y APP 5'UTR-luciferase reporter, luminescence. inhibition, % at 2 µM. 190,000 compounds, 0.82% hits;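 active = inhibition above a set limit, derived from the sample mean plus 3 SD, cut at about 45% in these data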
Numbers without * were called inactive; nt = no result shown. An excerpt weighted towards active compounds, which were near 9.6% of everything screened.

SMILES	bCat nuc transl	Ba/F3 V617F tox	L major viab	MT stabilize HCS	BaF3 parental	APP transl inh
O=C(Cn1c(=O)sc2ccccc21)Nc1ccc(O)cc1	-1.9	1.7	-1.0	3.3	0.6	3.8
CCOP(=O)(/C(C#N)=C(\C)O)c1ccccc1 (centres undefined)	-1.9	6.6	-2.2	1.4	81.3*	-8.0
COCCNC(=O)Cn1nc(C(F)(F)F)c(Cl)c1C	-3.3	1.1	-4.3	4.1	0.4	1.4
CN1CCN(C(=O)c2cc(-c3ccccc3)on2)CC1	nt	-3.8	70.0*	3.1	-1.1	-37.2
O=C(Nc1cccs1)Nc1c(F)c(F)cc(F)c1F	-0.2	30.0*	-4.8	3.3	42.5*	-21.9
Cc1ccc(C(=O)Nc2ccc(F)cc2)o1	-0.7	4.2	50.7*	2.2	4.4	-19.7
CCc1ccc(NC(=O)N(C2CCCCC2)C(C)c2cccnc2)cc1 (centres undefined)	-2.0	-4.5	90.0*	1.4	-2.4	-15.1
CSc1nnc2ccc(-c3ccccn3)nn12	0.3	-0.2	0.3	5.2	1.8	2.6
Cc1nn(-c2ccccc2)c(Cl)c1/C=C(\C#N)C(=O)NC(C)C	-1.7	-2.5	99.9*	5.8	2.4	-17.1
O=C(CCN1CCN(c2ccccc2)CC1)Nc1ccc(Cl)cc1	0.0	-1.5	-3.5	3.6	4.3	3.7
COc1ccc(C2C3C(=O)N(N(C)c4ncc(C(F)(F)F)cc4Cl)C(=O)C3ON2C)cc1 (centres undefined)	0.1	2.3	-6.0	3.8	1.9	17.5
O=C(c1ccc(COc2ccccc2Cl)o1)N1CCN(Cc2ccc3c(c2)OCO3)CC1	-0.5	-1.4	90.4*	3.2	6.0	18.7
Cc1ccc(N(CC(=O)NC2CCC(C)CC2)S(=O)(=O)c2cccnc2)cc1 (centres undefined)	nt	1.1	67.0*	6.0	6.8	-6.5
O=C(NNc1nc2cc3c(cc2s1)OCCO3)c1ccc(F)cc1	-5.6	0.0	-6.1	1.1	4.1	16.7
CCN(CC)CCN(Cc1cc2ccc(C)cc2[nH]c1=O)C(=S)Nc1ccccc1C(=O)OC	-0.6	3.0	7.0	1.8	12.0	2.6
CCOC(=O)c1c(-c2ccc(OC)cc2)csc1/N=C/C1=C(O)CCCC1=O	-1.3	-4.4	2.8	5.4	-1.2	0.7
COC(=O)Cc1c[nH]c2cccc(OCC(O)CN(Cc3ccc([N+](=O)[O-])cc3)C(C)(C)C)c12 (centres undefined)	1.6	-6.0	39.5	2.8	1.6	-6.6
O=C(c1ccc(Cl)cc1)[C@@H]1[C@@H]2C(=O)N(c3cccc4ccccc34)C(=O)[C@@H]2C2c3ccccc3C=NN21 (some centres undefined)	-1.8	0.5	35.2	2.2	5.6	-2.4
CC1CCN(Cc2nc3c(c(=O)n(C)c(=O)n3C)n2CCCc2ccccc2)CC1	-0.4	-5.7	5.3	3.9	-1.8	-11.2
Cc1cc(C(C)(C)C)ccc1OCCn1ccnc1	nt	-2.1	61.8*	1.7	5.0	8.5
CC1=NN(c2nc(-c3ccc(C)cc3)cs2)C(=O)C1N=Nc1ccccc1O (centres undefined)	-2.2	-2.4	98.8*	8.1	7.8	51.9*
Cc1cccc(OCC(=O)N/N=C/CC(C)c2ccccc2)c1C (centres undefined)	-2.5	5.4	-8.3	2.7	3.9	-7.2
O=C(N/N=C\c1cn(-c2ccccc2)nc1-c1ccccc1)c1ccc(Br)o1	3.1	-0.3	47.9	3.4	13.8	-3.7
N#Cc1ccc(N2C(=O)[C@@H]3C(C(=O)c4ccc5ccccc5n4)=NN[C@@H]3C2=O)cc1	-2.2	-3.5	-7.6	4.2	0.1	7.4
O=C(c1cccc(C(=O)N2CCN(c3ccccc3F)CC2)c1)N1CCN(c2ccccc2F)CC1	1.0	4.1	-7.9	1.9	4.0	9.6
SMILES	bCat nuc transl	Ba/F3 V617F tox	L major viab	MT stabilize HCS	BaF3 parental	APP transl inh
COc1ccc(/C=C/C(=O)NC(=S)NNC(=O)c2ccco2)cc1	-1.9	-0.6	99.1*	33.3*	5.6	-34.8
Cn1c(-c2ccccc2)c(C(=O)CCl)c2ccccc21	0.6	0.8	97.9*	7.0	5.2	-12.0
C=C(C)COc1ccc(-c2n[nH]c(C)c2Oc2ccccc2OC)c(O)c1	1.1	3.8	75.8*	6.9	2.7	9.8
CC(C)(C)C(=O)Nc1cccc(-c2ncon2)c1	-2.1	-1.7	nt	nt	-2.0	nt
COc1ccc(N2CC(NC(=O)N3CCc4ccccc43)CC2=O)cc1OC (centres undefined)	nt	-2.1	6.1	2.4	9.4	12.4
Clc1ccc(Nc2ccc(NCc3ccccc3)nn2)cc1	-1.0	0.6	91.1*	2.2	4.2	-13.1
CCOc1cc(/C=N/NS(=O)(=O)c2ccc(OC)cc2)ccc1OCCN1CCOCC1	-0.5	-1.1	-1.7	1.3	2.5	11.9
O=[N+]([O-])c1ccc(-c2nnc(CSc3nc(-c4ccccc4)nc4ccc(F)cc34)o2)cc1	nt	3.8	-0.8	2.5	7.0	4.6
Nc1c(C(=O)NCc2ccco2)c2nc3ccccc3nc2n1CCc1ccc(F)cc1	nt	1.8	99.1*	1.7	1.6	21.7
O=C(Oc1c(CN2CCOCC2)cc(Cl)c2cccnc12)c1ccc(F)cc1	nt	-2.4	100.3*	2.9	2.2	37.0
O=S(=O)(c1ccc(Cl)nc1)N1CCN(Cc2ccc3c(c2)OCO3)CC1	-0.1	0.7	43.4	5.4	5.6	-6.6
CCC(C)c1ccccc1NC(=O)C(C)NCCN(C)C (centres undefined)	-1.2	-1.3	nt	nt	-2.8	nt
NC(=O)CC(NC(=S)NCc1ccccc1)C(=O)O (centres undefined)	0.1	-4.9	-5.1	2.0	-1.7	nt
Cc1cc(C)cc(NC(=O)Cn2ncn3c(cc4ccccc43)c2=O)c1	nt	-8.4	-0.3	1.3	-1.0	15.5
CCc1ccccc1NC(=O)C1C(c2ccccc2)C1(Cl)Cl (centres undefined)	nt	-0.6	50.2*	2.4	3.3	0.0
O=C1CCN=C(Nc2ccc(F)cc2)N1Cc1ccccc1	nt	1.3	72.1*	2.4	10.6	-2.2
CC(=O)N1CCCC(C(=O)c2ccc3c4c(cccc24)CC3)C1 (centres undefined)	1.2	-1.7	1.7	1.6	0.7	-16.1
Cc1cc(OCCn2cnc3ccccc3c2=O)cc(C(C)C)c1	-1.6	1.3	3.6	1.0	3.8	23.5
Cc1cc(Sc2nnc(N)s2)c2ccccc2n1	3.3	96.1*	nt	nt	76.8*	nt
Cc1ccc(C)c(Cn2c(C(=O)OC(C)C)cc3c2ccn3C)c1	-0.2	4.5	94.8*	2.9	2.0	-1.4
COc1cc(C2Sc3ccccc3NC3=C2C(=O)OC3)cc(OC)c1OC (centres undefined)	0.9	-1.0	7.0	39.6*	3.5	-10.1
Cc1c(Br)c([N+](=O)[O-])nn1CC(=O)NCCc1c[nH]c2ccccc12	3.9	-0.6	68.7*	2.2	-0.5	-1.5
